ChEMBL document CHEMBL1158548, “Tetrahydrochromenoimidazoles as potassium-competitive acid blockers (P-CABs): structure-activity relationship of their antisecretory properties and their affinity toward the hERG channel” (J Med Chem, 2010)

Assays:
Gastric gland = assay: Inhibition of acid secretion in New Zealand White rabbit intact gastric glands assessed as [14C]dimethylaminopyridine accumulation by radioactivity; format: functional, tissue-based; conditions: Oryctolagus cuniculus
Method in brief: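 Gastric glands isolated intact from New Zealand rabbits; cellular activity read as reduced accumulation of the weak base 14C-dimethylaminopyridine; pIC50 given as geometric mean of 4-5 determinations.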

hERG (KCNH2) = hERG (KCNH2) (Homo sapiens, UniProt Q12809); assay: Inhibition of human ERG expressed in CHO-K1 cells at 10 uM by whole-cell patch clamp technique; format: cell-based; conditions: CHO-K1 cells that express human ERG
hERG (KCNH2), sequence (Q12809 whole entry): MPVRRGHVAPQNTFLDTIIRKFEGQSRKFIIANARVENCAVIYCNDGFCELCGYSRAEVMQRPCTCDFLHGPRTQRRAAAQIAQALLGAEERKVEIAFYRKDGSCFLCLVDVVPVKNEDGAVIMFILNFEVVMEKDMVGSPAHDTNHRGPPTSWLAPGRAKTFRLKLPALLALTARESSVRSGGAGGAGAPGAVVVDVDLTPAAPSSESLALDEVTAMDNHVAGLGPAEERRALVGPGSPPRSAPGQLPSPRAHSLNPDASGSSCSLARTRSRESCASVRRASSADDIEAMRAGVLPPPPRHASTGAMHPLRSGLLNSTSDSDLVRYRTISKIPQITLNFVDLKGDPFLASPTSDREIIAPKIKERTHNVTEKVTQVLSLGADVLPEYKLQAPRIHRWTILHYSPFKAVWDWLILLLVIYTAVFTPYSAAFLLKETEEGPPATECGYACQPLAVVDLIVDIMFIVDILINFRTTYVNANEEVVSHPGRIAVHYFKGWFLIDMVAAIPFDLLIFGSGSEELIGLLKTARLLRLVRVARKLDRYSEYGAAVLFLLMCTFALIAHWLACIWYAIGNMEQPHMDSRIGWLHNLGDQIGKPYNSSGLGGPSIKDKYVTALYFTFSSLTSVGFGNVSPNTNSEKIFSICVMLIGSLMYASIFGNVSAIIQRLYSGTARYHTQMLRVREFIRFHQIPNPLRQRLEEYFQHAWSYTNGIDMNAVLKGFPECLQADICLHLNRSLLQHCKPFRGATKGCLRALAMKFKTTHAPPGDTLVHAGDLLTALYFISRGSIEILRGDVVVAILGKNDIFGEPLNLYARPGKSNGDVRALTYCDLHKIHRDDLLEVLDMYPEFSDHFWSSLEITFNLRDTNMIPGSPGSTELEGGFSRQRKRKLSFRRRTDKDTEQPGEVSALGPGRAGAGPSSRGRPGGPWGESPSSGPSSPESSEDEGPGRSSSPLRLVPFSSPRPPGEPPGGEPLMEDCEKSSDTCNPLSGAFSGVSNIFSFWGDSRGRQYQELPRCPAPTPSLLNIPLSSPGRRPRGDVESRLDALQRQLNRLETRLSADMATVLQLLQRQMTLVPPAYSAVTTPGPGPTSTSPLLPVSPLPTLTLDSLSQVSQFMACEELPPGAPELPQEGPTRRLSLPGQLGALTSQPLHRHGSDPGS
Method in brief: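 CHO-K1 cells stably transfected with hERG; whole-cell patch clamp recording of tail currents with test compound at 10 μM, three cells per compound; relative block of tail current amplitude given as arithmetic mean.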

Rattus norvegicus = assay: Inhibition of pentagastrin-stimulated acid secretion in intraduodenally dosed perfused Sprague-Dawley rat Ghosh Schild model; format: functional; conditions: intraduodenal
[1] = Inhibition of H+/K+ ATPase in hog gastric mucosa by malachite green based competitive binding assay; format: tissue-based, Sus scrofa
Method in brief: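 Hog gastric mucosa H+/K+-ATPase, isolated enzyme; competitive binding assay run at pH 7.4; pIC50 reported as geometric mean of 4-5 measurements.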

[2] = Partition coefficient, log D by HPLC; format: physicochemical; conditions: octanol/water
Method in brief: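 logD by reversed-phase HPLC at 37 °C, calibrated with seven reference substances of known logD.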

| IC50 (Gastric gland) | pIC50 [1] | logD [2] | Compound | inhibition at 10 µM (hERG (KCNH2)) | ED50 (Rattus norvegicus) |
| --- | --- | --- | --- | --- | --- |
| 5.01 µM | 4.8 | 2.5 | Cc1ccccc1[C@@H]1CCc2c(C(N)=O)cc3c(nc(C)n3C)c2O1 | 14% | 2 µmol/kg |
| 1.17 µM | – | 2.5 | Cc1ccccc1[C@@H]1CCc2c(C(=O)N(C)C)cc3c(nc(CO)n3C)c2O1 | 12% | 1 µmol/kg |
| 0.631 µM | 4.7 | 3.1 | Cc1ccccc1[C@@H]1CCc2c(C(=O)NC(C)C)cc3c(nc(C)n3C)c2O1 | 30% | 0.45 µmol/kg |
| 50.1 µM | 5 | 2.4 | Cc1nc2c3c(c(C(=O)N(C)C)cc2n1C)CC[C@@H](c1cccs1)O3 | 9% | 2 µmol/kg |
| 10 µM | 4.6 | 2.6 | Cc1ccccc1[C@@H]1CCc2c(C(=O)NC3COC3)cc3c(nc(C)n3C)c2O1 | 49% | 2 µmol/kg |
| – | 4.6 | – | Cc1ccccc1[C@@H]1CCc2c(C(=O)NCC[S+](C)[O-])cc3c(nc(C)n3C)c2O1 (stereo partly specified) | 6% | 1.4 µmol/kg |
| 2 µM | < 5 | 2.9 | CNC(=O)c1cc2c(nc(C)n2C)c2c1CC[C@@H](c1ccc(Cl)cc1)O2 | 68% | 0.3 µmol/kg |
| 6.31 µM | 4.8 | 2.4 | CNC(=O)c1cc2c(nc(C)n2C)c2c1CC[C@@H](c1ccccc1)O2 | 26% | 0.5 µmol/kg |
| 2.51 µM | 4.9 | 2.6 | Cc1nc2c3c(c(C(=O)N4CCC4)cc2n1C)CC[C@@H](c1ccccc1)O3 | 18% | 0.3 µmol/kg |
| 63.1 µM | 5 | 2.4 | Cc1ccccc1[C@@H]1CCc2c(C(=O)N3CC(CO)C3)cc3c(nc(C)n3C)c2O1 | 2% | 1.4 µmol/kg |
| 10 µM | 4.6 | 2.6 | CONC(=O)c1cc2c(nc(C)n2C)c2c1CC[C@@H](c1ccccc1C)O2 | 13% | 1.8 µmol/kg |
| 6.31 µM | < 5 | 3.3 | Cc1ccccc1[C@@H]1CCc2c(C(=O)NCC3CCCCO3)cc3c(nc(C)n3C)c2O1 (stereo partly specified) | 54% | 1.2 µmol/kg |
| 0.794 µM | 4.5 | 3 | CCOC1CN(C(=O)c2cc3c(nc(C)n3C)c3c2CC[C@@H](c2ccccc2C)O3)C1 | 70% | 0.4 µmol/kg |
| 0.501 µM | 5.6 | 2.9 | Cc1cc(F)ccc1[C@@H]1CCc2c(C(=O)N(C)C)cc3c(nc(C)n3C)c2O1 | 19% | < 0.3 µmol/kg |
| 12.6 µM | 4.7 | 2.9 | Cc1ccccc1[C@@H]1CCc2c(C(=O)NCC#N)cc3c(nc(C)n3C)c2O1 | 18% | 3 µmol/kg |
| 0.794 µM | 5.4 | 3 | Cc1nc2c3c(c(C(=O)N(C)C)cc2n1C)CC[C@@H](c1ccc(F)cc1Cl)O3 | 33% | 0.1 µmol/kg |
| 1.26 µM | 5.3 | 3 | Cc1nc2c3c(c(C(=O)N4CCC4)cc2n1C)CC[C@@H](c1ccc(Cl)cc1)O3 | 84% | 0.16 µmol/kg |
| 39.8 µM | 5 | 2.4 | Cc1ccccc1[C@@H]1CCc2c(C(=O)N3CC(O)C3)cc3c(nc(C)n3C)c2O1 | 11% | 1.2 µmol/kg |
| 3.16 µM | 4.3 | – | COC1(C)CN(C(=O)c2cc3c(nc(C)n3C)c3c2CC[C@@H](c2ccccc2C)O3)C1 | 20% | 1 µmol/kg |
